One series concerns the target T1, pHL2-hPTH1R (Homo sapiens, UniProt Q03431).
T1 sequence (Q03431 106-593 limits assumed): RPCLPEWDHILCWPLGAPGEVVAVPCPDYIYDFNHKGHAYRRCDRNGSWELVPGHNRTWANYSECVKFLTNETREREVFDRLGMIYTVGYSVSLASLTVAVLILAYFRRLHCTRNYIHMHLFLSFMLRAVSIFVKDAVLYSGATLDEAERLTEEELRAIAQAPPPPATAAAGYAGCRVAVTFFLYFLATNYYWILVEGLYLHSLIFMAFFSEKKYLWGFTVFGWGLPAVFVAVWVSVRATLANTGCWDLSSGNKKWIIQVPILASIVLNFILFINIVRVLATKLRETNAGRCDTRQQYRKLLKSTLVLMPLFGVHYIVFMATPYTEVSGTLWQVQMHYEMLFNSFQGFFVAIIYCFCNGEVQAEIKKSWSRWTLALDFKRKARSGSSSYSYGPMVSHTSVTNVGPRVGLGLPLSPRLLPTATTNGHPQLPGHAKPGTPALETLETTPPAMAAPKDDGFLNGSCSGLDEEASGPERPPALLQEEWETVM
Put plainly: Receptor internalization in GPG-10 cells. It is filed as cell-based. Conditions: 1x10-8 to 1x10-5 M, fluorescence ratio 485/405, n = 3. In a few lines: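 Assay used HEK293 cells stably expressing glosensor plus hPTH1R with pHluorin2 inserted in the ECD E2 region. Confluent monolayers were rinsed with HBSS (0.1% BSA, 10 mM HEPES, pH 7.4), and baseline was recorded for 10 min: 535 nm emission with alternating 485/405 nm excitation at 1-min cycles. Ligand was then added and reading continued for 90 min. The AUC of the 485/405 ratio vs time was taken at each concentration.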

Series [1] is described as follows: Blood PTH analog concentrations. It is filed as in vivo. Conditions: female, CD-1, mouse, serum, sc, 10 nmol/kg.
In series [2] the target is bovine serum albumin (bovine) (UniProt P02769). In words: BLI.
bovine serum albumin (bovine), sequence (P02769 25-607): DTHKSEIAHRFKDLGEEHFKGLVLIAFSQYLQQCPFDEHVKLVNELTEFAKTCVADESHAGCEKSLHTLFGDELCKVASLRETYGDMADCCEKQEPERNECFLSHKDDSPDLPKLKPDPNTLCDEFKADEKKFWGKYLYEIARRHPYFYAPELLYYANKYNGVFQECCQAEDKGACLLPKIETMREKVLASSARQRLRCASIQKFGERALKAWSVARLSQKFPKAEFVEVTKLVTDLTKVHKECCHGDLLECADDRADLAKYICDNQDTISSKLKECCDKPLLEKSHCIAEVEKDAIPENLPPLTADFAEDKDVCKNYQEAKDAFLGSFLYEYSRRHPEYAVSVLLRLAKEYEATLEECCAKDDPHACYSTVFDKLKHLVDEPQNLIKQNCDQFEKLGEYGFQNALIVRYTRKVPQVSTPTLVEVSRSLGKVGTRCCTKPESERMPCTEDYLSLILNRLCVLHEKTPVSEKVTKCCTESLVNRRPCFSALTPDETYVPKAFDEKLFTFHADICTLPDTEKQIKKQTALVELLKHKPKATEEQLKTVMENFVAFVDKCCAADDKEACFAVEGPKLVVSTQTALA

Some results are limits rather than exact numbers.

For orientation: half-life means how long it takes for the measured level to halve.

On to L11,dW12,W23,Y36-PTHrP(7-36), for which the “PHL2-PTH1R internalization into acidic compartments” value on pHL2-hPTH1R is given as “did not induce internalization”. Take `CC[C@H](C)[C@H](NC(=O)[C@H](CCC(=O)O)NC(=O)[C@H](CO)NC(=O)[C@@H](NC(=O)[C@@H](N)CO)C(C)C)C(=O)N[C@@H](CCC(N)=O)C(=O)N[C@@H](CC(C)C)C(=O)N[C@@H](CCSC)C(=O)N[C@@H](Cc1cnc[nH]1)C(=O)N[C@@H](CC(N)=O)C(=O)N[C@@H](CC(C)C)C(=O)NCC(=O)N[C@@H](CCCCN)C(=O)N[C@@H](Cc1cnc[nH]1)C(=O)N[C@@H](CC(C)C)C(=O)N[C@@H](CC(N)=O)C(=O)N[C@@H](CO)C(=O)N[C@@H](CCSC)C(=O)N[C@@H](CCC(=O)O)C(=O)N[C@@H](CCCNC(=N)N)C(=O)N[C@H](C(=O)N[C@@H](CCC(=O)O)C(=O)N[C@@H](Cc1c[nH]c2ccccc12)C(=O)N[C@@H](CC(C)C)C(=O)N[C@@H](CCCNC(=N)N)C(=O)N[C@@H](CCCCN)C(=O)N[C@@H](CCCCN)C(=O)N[C@@H](CC(C)C)C(=O)N[C@@H](CCC(N)=O)C(=O)N[C@@H](CC(=O)O)C(=O)N[C@H](C(=O)N[C@@H](Cc1cnc[nH]1)C(=O)N[C@@H](CC(N)=O)C(=O)N[C@@H](Cc1ccccc1)C(N)=O)C(C)C)C(C)C` [PTH(1-34)]: the half-life in series [1] is 18 min.

Consider Palm-M-PTH(1-14) (peptide), for which, in series [2], the fold lower estimated KD than the non-lipidated counterpart M-PTH(1-14) is greater than 3 fold.

The record behind these values is paper PMC12078793 (Nature Communications, 2025).
